Measured values collected from several papers.
Protocols differ between the studies behind these lines.
Organism: Escherichia coli
Observed: microbial growth

`C[C@H](CCC(=O)NCCCNCCCCNCCCN)[C@H]1CC[C@H]2[C@@H]3[C@H](O)C[C@@H]4C[C@H](O)CC[C@]4(C)[C@H]3C[C@H](O)[C@]12C` has an MIC of greater than 256 µg/mL (broth dilution; MG1655; 20 h).
With `COc1ccc(-c2nc3ccc(C)cc3[nH]2)cc1O` the MIC was 64 µg/mL (broth dilution; ATCC25922).
`N=C(N)c1ccc(OCc2cc(Br)cc(COc3ccc(C(=N)N)cc3)c2)cc1` has an MIC of 100 µg/mL (broth dilution; ATCC25922).
`C=CCn1c(-c2ccc(Cl)cc2)nc2ccc(C)cc21` gave an MIC of 256 µg/mL (broth dilution; ATCC25922).
With `N=C(N)c1ccc(OCCCCCCCCCOc2ccc(C(=N)N)cc2)cc1` the MIC was 50 µg/mL (BW25113).
With `CC(C)Oc1c(NC(=O)c2ccc(NC(=O)[C@H](CC(N)=O)NC(=O)c3ccc(NC(=O)c4cccc(N)c4)cc3)cc2)ccc(C(=O)Nc2ccc(C(=O)O)cc2)c1O` the MIC was 32 µg/mL (DSM1116).
With `N=C(N)c1ccc(OCc2cccc(COc3ccc(C(=N)N)cc3)c2)cc1` the MIC was 200 µg/mL (broth dilution; ATCC25922).
With `CC1(C)S[C@@H]2[C@H](NC(=O)[C@H](N)c3ccccc3)C(=O)N2[C@H]1C(=O)O` the MIC was 4 µg/mL (broth dilution; MG1655).
For `c1ccc2c(-c3nc4ccccc4[nH]3)c3ccccc3cc2c1`, the MIC was 64 µg/mL (broth dilution; ATCC25922).
The MIC of `Cc1ccc(NCc2ccc(Oc3ccccn3)cc2)cc1` is reported as greater than 25 µg/mL.
With `CC(C)Oc1c(NC(=O)c2ccc(NC(=O)[C@H](CC(N)=O)NC(=O)c3ccc(NC(=O)c4ccc(N)cc4)cc3)cc2)ccc(C(=O)Nc2ccc(C(=O)O)cc2)c1O` the MIC was 2 µg/mL (DSM1116).
For `CCn1cc(C(=O)O)c(=O)c2cc(F)c(N3CCNCC3)cc21`, the MIC was 1 µM (broth dilution; ATCC 8739; ATCC8739).
The MIC of `O=C(Nc1ccc(F)c(Cl)c1)c1cc(Cl)ccc1O` is reported as greater than 64 µg/mL (broth dilution; ATCC25922).
The MIC of `COc1cc(Cc2cnc(N)nc2N)cc(OC)c1OC` is reported as roughly 0.2 µM.
With `C/C(=C\c1ccc(C#N)cc1)C(=O)Nc1ccc(C(=O)N[C@@H](CC(N)=O)C(=O)Nc2ccc(C(=O)Nc3ccc(C(=O)Nc4ccc(C(=O)O)cc4)c(O)c3OCC(C)C)cc2)cc1` the MIC was 0.5 µg/mL (DSM1116).
`O=C1NN=C(N=Cc2ccccc2O)C1=NNn1c(-c2ccccc2)nc2ccccc2c1=O` gave an MIC of 55.4 µM (broth dilution; 24 h).
With `Cc1ccc(C)n1-c1ccc(-c2nnc(S)s2)cc1` the MIC was 2 µg/mL (broth dilution; ATCC10536; 18 h).
With `Cc1ccc2nc(-c3cccc([N+](=O)[O-])c3)[nH]c2c1` the MIC was 256 µg/mL (broth dilution; ATCC25922).
With `C[C@@H](O)[C@H]1C(=O)N2C(C(=O)O)=C(S[C@@H]3CN[C@H](C(=O)N(C)C)C3)[C@H](C)[C@H]12` the MIC was no more than 0.125 µg/mL (broth dilution; ATCC25922).
With `N=C(N)c1ccc(OCCCCCCCCCCCOc2ccc(C(=N)N)cc2)cc1` the MIC was greater than 25 µg/mL (broth dilution; BW25113).
`CC(NCCCNC(=O)c1ccc(Cl)s1)c1cc2cc(Br)ccc2[nH]1` (stereo not drawn) has an MIC of 32 µg/mL (broth dilution; ATCC25922).
`CCCCCC(=O)Oc1c(C)c(O)c(C(=O)/C=C/c2ccccc2)c(OC)c1C` gave an MIC of 5000 µg/mL (broth dilution; ATCC25922).
For `Cc1cc(C)n(C(=O)c2ccc(-n3c(C)ccc3C)cc2)n1`, the MIC was 250 µg/mL (broth dilution; ATCC10536; 18 h).
`CSc1ccc(-c2nc3ccc(C)cc3n2Cc2ccccc2)cc1` gave an MIC of 128 µg/mL (broth dilution; ATCC25922).
The MIC of `Cc1ccc(C)n1-c1ccc(-c2nnco2)cc1` is reported as 4 µg/mL (broth dilution; ATCC10536; 18 h).
`COc1c(C)c(OC)c2c(c1C)OC(c1ccccc1)CC2=O` (stereo not drawn) gave an MIC of 5000 µg/mL (broth dilution; ATCC25922).
For `N=C(N)c1ccc(OCc2ccc(Br)cc2COc2ccc(C(=N)N)cc2)cc1`, the MIC was no less than 100 µg/mL (BW25113).
For `CSc1ccc(/C=C/c2cc(/C=C3\Sc4ccccc4N3CCCN3CCCC3)c3ccccc3[n+]2C)cc1.[I-]`, the MIC was 16 µg/mL (broth dilution; ATCC25922).
For `CC1=NN(CNc2ccc(C(=O)O)cc2)C(=O)C1=NNn1c(-c2ccccc2)nc2ccccc2c1=O`, the MIC was 50.5 µM (broth dilution; 24 h).
`O=C(Cc1ccc(O)c(O)c1)NCCCCCCCC[P+](c1ccccc1)(c1ccccc1)c1ccccc1.[Br-]` gave an MIC of greater than 32 µg/mL (broth dilution; ATCC25922; 18 h).
`C[C@H]1COc2c(N3CCN(C)CC3)c(F)cc3c(=O)c(C(=O)O)cn1c23` has an MIC of no more than 0.03 µg/mL (agar dilution; ATCC25).
The MIC of `CCCCCCC/C=C/C(=O)N1C(=O)/C(=C(\O)c2ccc(F)cc2)C(=O)C1CC(C)C` (stereo not drawn) is reported as greater than 200 µg/mL (K12; K12).
`CC(C)Oc1c(NC(=O)c2ccc(NC(=O)[C@H](CC(N)=O)NC(=O)c3ccc(NC(=O)c4ccc(F)cc4)cc3)cc2)ccc(C(=O)Nc2ccc(C(=O)O)cc2)c1O` gave an MIC of 0.5 µg/mL (DSM1116).
With `Cc1ccc2nc(-c3c(F)cccc3Cl)[nH]c2c1` the MIC was 128 µg/mL (broth dilution; ATCC25922).
`O=C(CCCCCCCC[P+](c1ccccc1)(c1ccccc1)c1ccccc1)Nc1cc(O)c(O)c(O)c1.[Br-]` gave an MIC of greater than 32 µg/mL (broth dilution; ATCC25922; 18 h).
`NC1CCc2c1[nH]c1ccc(Cl)c(Cl)c21` (stereo not drawn) gave an MIC of 16 µg/mL (broth dilution; ATCC25922).
The MIC of `N=C(N)c1ccccc1OCc1ccc(COc2ccccc2C(=N)N)cc1` is reported as greater than 200 µg/mL (broth dilution; BW25113).
`CNC(=O)c1cc(Oc2ccc(NC(=O)Nc3ccc(Cl)c(C(F)(F)F)c3)cc2)ccn1` has an MIC of greater than 100 µM (CFT073).
For `COc1c(C(=O)Nc2ccc(C(=O)O)cc2)ccc2nc(-c3cc(NC(=O)C(CC(N)=O)NC(=O)c4ccc(NC(=O)c5ccc(C#N)cc5)cc4)cn3C)[nH]c12` (stereo not drawn), the MIC was greater than 64 µg/mL (DSM1116).
With `CCCCCCC#Cc1cncc(-c2nnc(SCc3ccc(Cl)c(F)c3)n2C)c1` the MIC was no less than 20 µg/mL.
With `N=C(N)c1ccc(OCc2ccc(-c3ccccc3)cc2COc2ccc(C(=N)N)cc2)cc1` the MIC was no less than 200 µg/mL (BW25113).
With `C/C(O)=C1\C(=O)C(CC(C)C)N(C(=O)C=Cc2ccccc2)C1=O` (stereo not drawn) the MIC was greater than 200 µg/mL (K12; K12).
The MIC of `CCCCCCC#Cc1cncc(-c2nnc(SCc3ccc(Cl)cc3)n2C)c1` is reported as no less than 20 µg/mL.
With `Cc1cc(C#N)ccc1C(=O)Nc1ccc(C(=O)N[C@@H](CC(N)=O)C(=O)Nc2ccc(C(=O)Nc3ccc(C(=O)Nc4ccc(C(=O)O)cc4)c(O)c3OC(C)C)cc2)cc1` the MIC was 0.5 µg/mL (DSM1116).
With `COc1c(C)c(OC)c(C(=O)/C=C/c2ccccc2)c(OC)c1C` the MIC was 5000 µg/mL (broth dilution; ATCC25922).
The MIC of `C/C(O)=C1\C(=O)C(CC(C)C)N(C(=O)CCCCCc2ccccc2)C1=O` (stereo not drawn) is reported as greater than 200 µg/mL (K12; K12).
For `COc1ccc(NCc2ccc(Oc3ccccn3)cc2)cc1`, the MIC was greater than 25 µg/mL.
`CC(C)Oc1c(N)ccc(C(=O)Nc2ccc(C(=O)N[C@@H](CC(N)=O)C(=O)Nc3ccc(C(=O)Nc4ccc(C(=O)Nc5ccc(C(=O)O)cc5)c(O)c4OC(C)C)cc3)cc2)c1O` gave an MIC of 2 µg/mL (DSM1116).
`N=C(N)c1cccc(OCCCCCOc2cccc(C(=N)N)c2)c1` has an MIC of greater than 200 µg/mL (broth dilution; BW25113).
The MIC of `Cc1c(CN(C)C(=O)/C=C/c2cnc3c(c2)CC(CCN)C(=O)N3)oc2ccccc12.Cl` (stereo not drawn) is reported as 2 µg/mL (broth dilution; BAA2469; clinical isolate).
For `Cc1ccc2nc(-c3ccc(Cl)cc3)n(Cc3ccccc3Cl)c2c1`, the MIC was 64 µg/mL (broth dilution; ATCC25922).
The MIC of `CC(C)Oc1c(NC(=O)c2ccc(NC(=O)[C@H](CC(N)=O)NC(=O)c3ccc(NC(=O)C(C)Oc4ccccc4)cc3)cc2)ccc(C(=O)Nc2ccc(C(=O)O)cc2)c1O` (stereo partly drawn) is reported as greater than 64 µg/mL (DSM1116).
The MIC of `Oc1ccc(Br)cc1-c1nc2ccccc2[nH]1` is reported as 64 µg/mL (broth dilution; ATCC25922).
With `Cc1ccccc1NCc1ccc(Oc2ccccn2)cc1` the MIC was greater than 25 µg/mL.
